Measured values published in article PMC9071802 (RSC Advances, 2019).

Test system: P. aeruginosa MH602 lasB reporter strain (PlasB: gfp(ASV))
Experiment: Quorum sensing inhibition assay, GFP fluorescence of lasB reporter strain
Format: cell-based, Pseudomonas aeruginosa
Conditions: ± standard deviation, NA: no activity; for inhibition at 62.5 µM / inhibition at 250 µM / inhibition at 125 µM: Pseudomonas aeruginosa; for inhibition at 62.5 µM: read-out: Percentage inhibition of GFP fluorescence, 62.5 μM; for inhibition at 250 µM: read-out: Percentage inhibition of GFP fluorescence, 250 μM; for inhibition at 125 µM: read-out: Percentage inhibition of GFP fluorescence, 125 μM
Outline: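 The reporter is a chromosomal lasB promoter–gfp(ASV) fusion responsive to 3-oxododecanoyl-HSL. Cultures were grown overnight in LB10, then diluted 1:100 in ABT with 0.25% tryptone and 0.13% yeast extract plus ampicillin 100 µg mL⁻¹ and gentamicin 20 µg mL⁻¹. Test compound in DMSO was tested at 62.5, 125 or 250 µM, with 1% DMSO controls. Cultures were incubated at 37 °C and shaken briefly before each read. Fluorescence (ex 485/em 535 nm) and OD600 were read every 30 min for 20 h, in triplicate per experiment.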

Row | Molecule | inhibition at 62.5 µM [%] | inhibition at 250 µM [%] | inhibition at 125 µM [%] | Percentage inhibition of GFP fluorescence (250 μM, 250 µM) [%] | Percentage inhibition of GFP fluorescence (62.5 μM) [%] | Percentage inhibition of GFP fluorescence (125 μM) [%] | Percentage inhibition of GFP fluorescence (250 μM) [%]
1 | Cc1cc2nc(NC(=O)Cn3cc(CSc4nc5ccccc5[nH]4)nn3)[nH]c2cc1C [7e, 2-(4-(((1H-Benzo[d]imidazol-2-yl)thio)methyl)-1H-1,2,3-triazol-1-yl)-N-(5,6-dimethyl-1H-benzo[d]imidazol-2-yl)acetamide] | 15.1 ± 9.82 | 16 ± 26.1 | – | – | – | – | –
2 | O=C(Cn1cc(-c2ccc(Br)cc2)nn1)Nc1nc2ccccc2[nH]1 [6j, N-(1H-Benzo[d]imidazol-2-yl)-2-(4-(4-bromophenyl)-1H-1,2,3-triazol-1-yl)acetamide] | 45.7 ± 5.44 | 50.7 ± 10.9 | 46.2 ± 8.52 | – | – | – | –
3 | Cc1cc2nc(NC(=O)Cn3cc(Cn4cc(Cl)ccc4=O)nn3)[nH]c2cc1C [7f, 2-(4-((5-Chloro-2-oxopyridin-1(2H)-yl)methyl)-1H-1,2,3-triazol-1-yl)-N-(5,6-dimethyl-1H-benzo[d]imidazol-2-yl)acetamide] | 26.1 ± 7.69 | 36.8 ± 7.9 | 29 ± 13.6 | – | – | – | –
4 | CCCCCc1cn(CC(=O)Nc2nc3ccccc3[nH]2)nn1 [6b, N-(1H-Benzo[d]imidazol-2-yl)-2-(4-pentyl-1H-1,2,3-triazol-1-yl)acetamide] | 27.4 ± 2.36 | 43.5 ± 6.23 | 38.8 ± 11.5 | – | – | – | –
5 | Cc1cc2nc(NC(=O)CCCc3cn(CC(=O)NC4CCCCC4)nn3)[nH]c2cc1C [12b, 4-(1-(2-(Cyclohexylamino)-2-oxoethyl)-1H-1,2,3-triazol-4-yl)-N-(5,6-dimethyl-1H-benzo[d]imidazol-2-yl)butanamide] | 5.35 ± 10.2 | 30.8 ± 26.4 | 9.74 ± 20.7 | – | – | – | –
6 | O=C(Cn1cc(-c2ccc(Cl)cc2)nn1)Nc1nc2ccccc2[nH]1 [6i, N-(1H-Benzo[d]imidazol-2-yl)-2-(4-(4-chlorophenyl)-1H-1,2,3-triazol-1-yl)acetamide] | 52.9 ± 8.86 | 65 ± 8.25 | 60.5 ± 6.16 | – | – | – | –
7 | CCCCCCCCCc1cn(CC(=O)Nc2nc3ccccc3[nH]2)nn1 [6d, N-(1H-Benzo[d]imidazol-2-yl)-2-(4-nonyl-1H-1,2,3-triazol-1-yl)acetamide] | 30.6 ± 7.62 | 48.5 ± 12.7 | 41.9 ± 4.5 | – | – | – | –
8 | Cc1ccc(-c2cn(CC(=O)Nc3nc4ccccc4[nH]3)nn2)cc1 [6k, N-(1H-Benzo[d]imidazol-2-yl)-2-(4-(p-tolyl)-1H-1,2,3-triazol-1-yl)acetamide] | 36.8 ± 6.63 | 35.9 ± 13.8 | 32.3 ± 22.2 | – | – | – | –
9 | COc1ccc(-c2cn(CC(=O)Nc3nc4cc(C)c(C)cc4[nH]3)nn2)cc1 [7k, N-(5,6-Dimethyl-1H-benzo[d]imidazol-2-yl)-2-(4-(4-methoxyphenyl)-1H-1,2,3-triazol-1-yl)acetamide] | 20.4 ± 2.59 | > 40 | 24.3 ± 23.3 | 40.82 ± 23.41 | – | – | –
10 | Cc1cc2nc(NC(=O)Cn3cc(-c4ccccc4)nn3)[nH]c2cc1C [7g, N-(5,6-Dimethyl-1H-benzo[d]imidazol-2-yl)-2-(4-phenyl-1H-1,2,3-triazol-1-yl)acetamide] | 28.5 ± 8.41 | 47.6 ± 14.4 | 29.9 ± 17.4 | – | – | – | –
11 | O=C(Cn1cc(CCCC(=O)Nc2nc3ccccc3[nH]2)nn1)Nc1ccccn1 [11c, N-(1H-Benzo[d]imidazol-2-yl)-4-(1-(2-oxo-2-(pyridin-2-ylamino)ethyl)-1H-1,2,3-triazol-4-yl)butanamide] | 3.69 ± 11.2 | 19.4 ± 8.16 | 15.7 ± 8.81 | – | – | – | –
12 | O=C(Cn1cc(CCC(=O)Nc2nc3ccccc3[nH]2)nn1)Nc1ccccn1 [10b, N-(1H-Benzo[d]imidazol-2-yl)-3-(1-(2-oxo-2-(pyridin-2-ylamino)ethyl)-1H-1,2,3-triazol-4-yl)propanamide] | 4.4 ± 2.93 | 28.5 ± 17.5 | 15.6 ± 7.17 | – | – | – | –
13 | O=C(Cn1cc(-c2ccc(O)cc2)nn1)Nc1nc2ccccc2[nH]1 [6m, N-(1H-Benzo[d]imidazol-2-yl)-2-(4-(4-hydroxyphenyl)-1H-1,2,3-triazol-1-yl)acetamide] | 34.4 ± 4.97 | 58.4 ± 7.75 | 45.7 ± 6.21 | – | – | – | –
14 | CCCc1cn(CC(=O)Nc2nc3cc(C)c(C)cc3[nH]2)nn1 [7a, N-(5,6-Dimethyl-1H-benzo[d]imidazol-2-yl)-2-(4-propyl-1H-1,2,3-triazol-1-yl)acetamide] | 19.9 ± 3.8 | 31.8 ± 11 | 22.1 ± 14.7 | – | – | – | –
15 | Cc1ccc(-c2cn(CC(=O)Nc3nc4cc(C)c(C)cc4[nH]3)nn2)cc1 [7i, N-(5,6-Dimethyl-1H-benzo[d]imidazol-2-yl)-2-(4-(p-tolyl)-1H-1,2,3-triazol-1-yl)acetamide] | – | 50.7 ± 12.3 | 14.9 ± 8.82 | – | – | – | –
16 | O=C(Cn1cc(-c2ccccc2)nn1)Nc1nc2ccccc2[nH]1 [6g, N-(1H-Benzo[d]imidazol-2-yl)-2-(4-phenyl-1H-1,2,3-triazol-1-yl)acetamide] | 15.1 ± 5.83 | 46 ± 10.2 | 17.4 ± 22 | – | – | – | –

Row | Molecule | inhibition at 62.5 µM [%] | inhibition at 250 µM [%] | inhibition at 125 µM [%] | Percentage inhibition of GFP fluorescence (250 μM, 250 µM) [%] | Percentage inhibition of GFP fluorescence (62.5 μM) [%] | Percentage inhibition of GFP fluorescence (125 μM) [%] | Percentage inhibition of GFP fluorescence (250 μM) [%]
17 | Cc1cc2nc(NC(=O)CCCc3cn(CC(=O)NC4CCCC4)nn3)[nH]c2cc1C [12a, 4-(1-(2-(Cyclopentylamino)-2-oxoethyl)-1H-1,2,3-triazol-4-yl)-N-(5,6-dimethyl-1H-benzo[d]imidazol-2-yl)butanamide] | 28.5 ± 7.69 | 48.5 ± 5.25 | 34.1 ± 12.6 | – | – | – | –
18 | N-(1H-Benzo[d]imidazol-2-yl)-2-(4-nonyl-1H-1,2,3-triazol-1-yl)acetamide [6e] | – | – | – | – | 24.87 ± 6.69 | 37.20 ± 6.71 | 41.31 ± 7.90
19 | CCCCCCCCCc1cn(CC(=O)Nc2nc3cc(C)c(C)cc3[nH]2)nn1 [7d, N-(5,6-Dimethyl-1H-benzo[d]imidazol-2-yl)-2-(4-nonyl-1H-1,2,3-triazol-1-yl)acetamide] | 37.1 ± 7.75 | 44.6 ± 3.87 | 41.6 ± 5.08 | – | – | – | –
20 | O=C(Cn1cc(Cn2cc(Cl)ccc2=O)nn1)Nc1nc2ccccc2[nH]1 [6f, N-(1H-Benzo[d]imidazol-2-yl)-2-(4-((5-chloro-2-oxopyridin-1(2H)-yl)methyl)-1H-1,2,3-triazol-1-yl)acetamide] | 36.1 ± 10.7 | 58.8 ± 5.09 | 52.7 ± 11.9 | – | – | – | –
21 | Cc1cc2nc(NC(=O)Cn3cc(-c4cccc([N+](=O)[O-])c4)nn3)[nH]c2cc1C [7n, N-(5,6-Dimethyl-1H-benzo[d]imidazol-2-yl)-2-(4-(3-nitrophenyl)-1H-1,2,3-triazol-1-yl)acetamide] | 34.2 ± 7.43 | 46.7 ± 4.87 | 34.4 ± 14.1 | – | – | – | –
22 | O=C(CCCc1cn(-c2ccc([N+](=O)[O-])cc2)nn1)Nc1nc2ccccc2[nH]1 [11d, N-(1H-Benzo[d]imidazol-2-yl)-4-(1-(4-nitrophenyl)-1H-1,2,3-triazol-4-yl)butanamide] | 21.2 ± 1.76 | 39.4 ± 4.6 | 21.4 ± 2.62 | – | – | – | –
23 | CC(C)(C)c1ccc(-c2cn(CC(=O)Nc3nc4ccccc4[nH]3)nn2)cc1 [6l, N-(1H-Benzo[d]imidazol-2-yl)-2-(4-(4-(tert-butyl)phenyl)-1H-1,2,3-triazol-1-yl)acetamide] | – | 35.2 ± 8.78 | – | – | – | – | –
24 | O=C1C=C(Br)/C(=C/Br)O1 [Furanone 30, reference compound] | – | – | – | – | 77.33 ± 2.00 | 83.02 ± 3.15 | 86.86 ± 1.18
25 | Cc1cc2nc(NC(=O)Cn3cc(-c4ccc([N+](=O)[O-])cc4)nn3)[nH]c2cc1C [7m, N-(5,6-Dimethyl-1H-benzo[d]imidazol-2-yl)-2-(4-(4-nitrophenyl)-1H-1,2,3-triazol-1-yl)acetamide] | 21 ± 10.3 | 53.9 ± 9.78 | 31.5 ± 16.2 | – | – | – | –
26 | O=C(CCCc1cn(CC(=O)NC2CCCC2)nn1)Nc1nc2ccccc2[nH]1 [11a, N-(1H-Benzo[d]imidazol-2-yl)-4-(1-(2-(cyclopentylamino)-2-oxoethyl)-1H-1,2,3-triazol-4-yl)butanamide] | 42.3 ± 10.3 | 51.2 ± 7.1 | 45.9 ± 8.18 | – | – | – | –
27 | O=C(CCCc1cn(CC(=O)NC2CCCCC2)nn1)Nc1nc2ccccc2[nH]1 [11b, N-(1H-Benzo[d]imidazol-2-yl)-4-(1-(2-(cyclohexylamino)-2-oxoethyl)-1H-1,2,3-triazol-4-yl)butanamide] | – | 12.9 ± 20.2 | – | – | – | – | –
28 | CCCCCCCc1cn(CC(=O)Nc2nc3ccccc3[nH]2)nn1 [6c, N-(1H-Benzo[d]imidazol-2-yl)-2-(4-heptyl-1H-1,2,3-triazol-1-yl)acetamide] | 25.7 ± 7.62 | 42.8 ± 14.6 | 34.7 ± 11.6 | – | – | – | –
29 | O=C(Cn1cc(-c2ccc(F)cc2)nn1)Nc1nc2ccccc2[nH]1 [6h, N-(1H-Benzo[d]imidazol-2-yl)-2-(4-(4-fluorophenyl)-1H-1,2,3-triazol-1-yl)acetamide] | 49 ± 12.3 | 56.1 ± 1.77 | 54.9 ± 2.42 | – | – | – | –
30 | O=C(Cn1cc(-c2ccc(C(F)(F)F)cc2)nn1)Nc1nc2ccccc2[nH]1 [6o, N-(1H-Benzo[d]imidazol-2-yl)-2-(4-(4-(trifluoromethyl)phenyl)-1H-1,2,3-triazol-1-yl)acetamide] | 57.5 ± 7.73 | 64.2 ± 7.3 | 59.9 ± 7.99 | – | – | – | –
31 | COc1ccc(-c2cn(CC(=O)Nc3nc4ccccc4[nH]3)nn2)cc1 [6n, N-(1H-Benzo[d]imidazol-2-yl)-2-(4-(4-methoxyphenyl)-1H-1,2,3-triazol-1-yl)acetamide] | – | 20 ± 14 | 5.16 ± 16.6 | – | – | – | –
